Hits are enriched below; roughly 2.9% of the tested compounds scored in any of these assays.
PfGluPho inh: PfG6PD (Plasmodium falciparum) enzyme inhibition; PfGluPho enzyme, NADPH resazurin-diaphorase fluorescence; 350,000 tested, 0.78% active; inhibition, % at 20 µM;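 active means inhibition reaching at least a set limit at 20 µM in the primary screen, cut at about 59% in these data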;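 further: 0% = DMSO wells with substrate and 100% = DMSO wells lacking glucose-6-phosphate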
Apaf1 inhib: blocks human Apaf-1 apoptosome activity. reconstituted apoptosome caspase-3 activity, DEVD-Rh110 fluorescence. inhibition, % at 20 µM. 330,000 tested, 0.71% active. AID 489030; active means inhibition of at least 40% at 20 µM;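 further: plate controls were DMSO wells for no effect and DEVD-CHO caspase inhibitor wells for full effect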
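Assay system – apoptosome proteins · Medium – Hepes buffer, pH 7.5 · Also added – cytochrome c with DEVD-Rh110 · Timing – 30 min compound preincubation, 50 min activation, room temperature · Detection – Rh110 fluorescence, excitation 480 nm, emission 540 nm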
EBNA-1 inh: blocks EBNA-1 binding to DNA | EBNA-1 DNA binding, fluorescence polarization | 300,000 tested, 0.34% active | inhibition, % at 14.8 µM; in the data active means inhibition above about 28%
UBC13 inh: human UBC13 polyubiquitination inhibition; AID 485273; 330,000 tested, 0.47% active; inhibition, % at 20 µM; UBC13 polyubiquitin chain formation, TR-FRET; P61088; in the data active means inhibition above about 45%, passing the limit was not always enough
Target sequence (P61088 whole entry, looked up): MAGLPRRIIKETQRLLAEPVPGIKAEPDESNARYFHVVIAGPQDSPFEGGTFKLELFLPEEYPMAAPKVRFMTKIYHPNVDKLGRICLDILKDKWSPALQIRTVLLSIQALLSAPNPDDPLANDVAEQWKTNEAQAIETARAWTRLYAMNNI
ZTA counter: counter-screen for EBNA-1 inhibitors: inhibitors of Epstein-Barr virus ZTA. P03206. ZTA-DNA binding, fluorescence polarization. inhibition, % at 11 µM. 320,000 tested, 0.15% active; in the data active means inhibition above about 33%
Target sequence (P03206 whole entry, looked up): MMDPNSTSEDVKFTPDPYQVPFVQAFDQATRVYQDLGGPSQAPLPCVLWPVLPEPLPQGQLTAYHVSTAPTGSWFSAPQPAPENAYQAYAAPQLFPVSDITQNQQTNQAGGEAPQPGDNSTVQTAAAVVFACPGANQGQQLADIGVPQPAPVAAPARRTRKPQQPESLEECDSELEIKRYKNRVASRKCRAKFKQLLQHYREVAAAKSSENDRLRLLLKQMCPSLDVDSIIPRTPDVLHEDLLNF
PfM18AAP inh: PfM18AAP enzyme inhibition; recombinant PfM18AAP, H-Glu-NHMec fluorogenic cleavage; inhibition, % at 7.35 µM; 290,000 tested, 1.2% active;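 active means inhibition above the campaign mean inhibition over all tested compounds plus 3 SD, cut at about 28% in these data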;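 further: 0% = plate median of test compound wells and 100% = 2 mM ZnCl2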
PfGluPho conf: confirmation of Plasmodium falciparum G6PD inhibitors; shares compounds with PfGluPho inh; recombinant PfGluPho, NADPH-diaphorase-resazurin fluorescence; inhibition, % at 20 µM; AID 504753; 2,400 tested, 34% active;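 active means inhibition of at least 50% at 20 µM in any single replicate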;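 further: 0% = DMSO with substrate and 100% = DMSO lacking glucose-6-phosphate substrate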
Diaph ctr 10uM: counter-screen for P. falciparum G6PD inhibitors: diaphorase inhibitors, oxidizers; AID 504862; 820 tested, 39% active; diaphorase-coupled resazurin reduction, fluorescence, NADPH 10 uM; inhibition, % at 20 µM; shares compounds with PfGluPho inh;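 active means average inhibition reaching 50% or more with the compound at 20 µM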;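 further: resorufin red fluorescence formed as diaphorase reduces resazurin using NADPH; 0% = DMSO with enzyme and 100% = DMSO without enzyme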
Diaphorase 30uM: inhibits diaphorase or oxidizes, flagging false PfG6PD hits | Diaphorase/resazurin coupled assay, resorufin fluorescence, 30 uM NADPH | shares compounds with PfGluPho inh | AID 504863 | 820 tested, 29% active | inhibition, % at 20 µM;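 active means inhibition averaging 50% or more, tested at 20 µM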;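 further: 0% = DMSO with enzyme and 100% = DMSO wells lacking diaphorase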
Numbers without * were called inactive; nt = not tested or not shown.

SMILES	PfGluPho inh	Apaf1 inhib	EBNA-1 inh	UBC13 inh	ZTA counter	PfM18AAP inh	PfGluPho conf	Diaph ctr 10uM	Diaphorase 30uM
O=C1C=CC(=O)N1c1ccc(-c2nc3ccccc3o2)cc1	107.5*	nt	nt	nt	nt	nt	76.9*	-24.7	-2.9
COc1cccc(-c2c(C(=O)N/N=C/c3ccc(C)s3)nnn2-c2nonc2N)c1	97.8*	12.2	11.3	2.4	8.0	1.8	49.5*	65.3*	42.4
NC(=S)NN=Cc1nccc2ccccc12	80.0*	nt	nt	nt	nt	nt	38.4	nt	nt
COc1cc(C(=O)O/N=C2\C=CC(=O)C(C)=C2)cc(OC)c1OC	67.8*	-14.7	8.7	4.2	5.9	-3.1	48.8*	89.3*	89.9*
c1ccc(-c2nn3c(Cn4cnc5ccccc54)nnc3s2)cc1	64.0*	-6.7	-3.1	6.9	-5.5	2.6	27.0	nt	nt
CCNC(=O)/C(=C/c1cccc([N+](=O)[O-])c1)NC(=O)c1ccc(C)cc1	0.2	2.4	0.1	-6.4	-14.5	-7.2	nt	nt	nt
Cc1cnc(C=NNC(N)=S)c2cccc(N)c12	105.7*	nt	nt	nt	nt	nt	66.1*	-8.3	-6.3
C=CCn1c(N)c(C(=O)Nc2ccc(C)c(C)c2)c2nc3ccccc3nc21	3.3	22.8	-18.0	12.7	-2.0	-6.3	nt	nt	nt
O=C(COc1ccc(Cl)cc1)NCc1ccccc1	10.3	1.4	0.7	-2.7	0.1	0.8	nt	nt	nt
O=C(N/N=C/c1ccccc1)c1sccc1OCc1ccc(F)cc1	6.2	4.5	-0.4	3.8	0.1	-22.4	nt	nt	nt
CCCc1nnc(NC(=O)c2cccc(OC)c2)s1	63.0*	9.7	-4.5	1.8	-6.5	-6.5	15.4	nt	nt
O=C(Cn1ccc(=O)[nH]c1=O)c1ccc([N+](=O)[O-])o1	59.3*	nt	nt	nt	nt	nt	33.5	nt	nt
CCOc1ccc(N2C(=O)/C(=C/c3cccs3)N(CC(=O)OC)C2=S)cc1	1.7	-2.5	7.9	-8.9	-13.5	0.5	nt	nt	nt
COc1cccc(-c2c(C(=O)N/N=C/c3ccc(C)o3)nnn2-c2nonc2N)c1	65.6*	10.3	2.4	-9.5	7.7	-1.9	55.8*	26.6	18.9
c1cncc(-c2nn3c(Cn4cnc5ccccc54)nnc3s2)c1	64.7*	-8.6	7.5	-0.1	-16.8	11.0	28.3	nt	nt
Cc1cc(C)c(S(=O)(=O)Nc2cc(SCC(=O)O)c(O)c3ccccc23)cc1C	106.5*	nt	-0.1	nt	-0.1	-5.5	98.4*	52.0*	39.2
O=C1CCCc2ccccc2N1Cc1cccc(F)c1	-7.3	8.7	3.5	-4.2	-5.4	5.7	nt	nt	nt
N#CCC(=O)Nc1ccc(C(=O)OCC(=O)Nc2cccc(C(F)(F)F)c2)cc1	-0.1	6.6	-12.1	-16.2	-10.7	-8.2	nt	nt	nt
COc1cc(CNc2ccc3[nH]c(=O)[nH]c3c2)ccc1OCc1ccc(Cl)cc1	63.4*	10.8	-2.5	-5.8	-6.3	-12.5	36.7	nt	nt
COCCNC(=S)N1CCN(C/C=C/c2ccccc2)CC1	-11.3	-5.9	8.1	3.1	15.4	-1.6	nt	nt	nt
Cc1ccc(S(=O)(=O)N2CCCC(C(=O)Nc3cccnc3)C2)cc1 (stereo unspecified)	-4.8	-1.9	-0.8	-9.0	-9.5	-6.3	nt	nt	nt
O=C(CNC(=O)c1ccccc1)NCC(O)c1ccc([N+](=O)[O-])cc1 (stereo unspecified)	-12.6	2.3	-0.1	1.1	-9.4	-12.5	nt	nt	nt
Cc1ccc(S(=O)(=O)NC2=C(N3CCN(Cc4ccccc4)CC3)C(=O)c3ccccc3C2=O)cc1	6.7	3.1	12.7	-20.0	16.5	3.8	nt	nt	nt
CC(C)c1nc2oc3c(NCc4ccccn4)ncnc3c2c2c1COC(C)(C)C2	65.3*	-18.4	-3.5	29.5	-0.5	nt	28.0	nt	nt
COc1cc(CNc2ccc3[nH]c(=O)[nH]c3c2)ccc1OCc1ccc(F)cc1	65.7*	8.9	5.2	1.0	-31.6	-22.6	38.7	nt	nt
O=C(NN1C(=O)c2ccccc2NC1c1ccccn1)c1ccc(Br)cc1 (stereo unspecified)	-14.8	1.2	6.5	13.3	-1.3	22.6	nt	nt	nt
CC1=C(C)CS(=O)N(S(=O)(=O)c2ccc(Cl)cc2)C1 (stereo unspecified)	60.3*	10.6	-4.2	-11.4	-13.1	8.5	49.5*	1.7	2.9
CCOC(=O)c1cnc2ccc(OCC)cc2c1NCc1ccccc1	65.8*	20.5	-0.2	-6.0	-14.0	6.6	-7.3	nt	nt
